Source: PubChem BioAssay (Johns Hopkins Ion Channel Center)
In the library only some 3.5% were active in any assay of this set; here they are far more common.
RGS4 block: human RGS4 inhibition. 310,000 compounds, 0.45% hits. AID 463165. B-score at 10 µM. P49798. HEK293 M3R/RGS4 inducible, Fluo-4 calcium flux; active compounds read high; triggered by carbachol at its EC20;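 active = B-score, a plate-corrected calcium signal, over three deviations above library mean, with baseline fluorescence within five deviations of library mean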;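 also: RGS4 expression induced by doxycycline in cells with stable M3 receptor; B-score is computed from the integrated fluorescence ratio over baseline after carbachol; higher B-score means a larger calcium signal and so more RGS4 inhibition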
Target sequence (P49798 whole entry, looked up): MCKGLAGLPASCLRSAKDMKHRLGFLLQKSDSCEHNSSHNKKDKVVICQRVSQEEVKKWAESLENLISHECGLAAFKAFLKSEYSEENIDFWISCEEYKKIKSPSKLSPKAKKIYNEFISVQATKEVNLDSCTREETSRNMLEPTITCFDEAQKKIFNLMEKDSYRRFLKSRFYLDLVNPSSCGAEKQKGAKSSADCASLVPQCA
RGS4 pot: potentiators or activators of RGS4; B-score at 10 µM; HEK293 M3R/inducible RGS4, carbachol calcium flux Fluo4; active compounds read low; 310,000 compounds, 0.92% hits; AID 463111;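 active = B-score of the integrated calcium signal more than 4 SD below the library mean, with starting fluorescence not abnormally high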;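 also: negative B-score means reduced calcium response which marks RGS4 activation or potentiation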
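Assay system: Inducible-RGS4 HEK293 cells carrying M3 receptor | Schedule: Compound preincubation 20 min at room temperature before agonist | Signal: Kinetic calcium fluorescence imaging with Fluo4-AM dye, 2 µM | Read-out basis: B score from integrated fluorescence ratio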
MrgX1 allo act: allosterically activates human MrgX1 receptor signaling | Q96LB2 | MrgX1-HEK293, Fluo-4 calcium flux, FDSS; active compounds read high | B-score at 10 µM | 310,000 compounds, 0.63% hits;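 active = plate-corrected calcium response at least 3 library SD above typical, normal starting fluorescence, not activating the receptor alone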;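 also: compound read alongside a low EC10 to EC30 dose of BAM8-22 agonist; peak minus trough fluorescence over baseline measured at the second addition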
Target sequence (Q96LB2 whole entry, looked up): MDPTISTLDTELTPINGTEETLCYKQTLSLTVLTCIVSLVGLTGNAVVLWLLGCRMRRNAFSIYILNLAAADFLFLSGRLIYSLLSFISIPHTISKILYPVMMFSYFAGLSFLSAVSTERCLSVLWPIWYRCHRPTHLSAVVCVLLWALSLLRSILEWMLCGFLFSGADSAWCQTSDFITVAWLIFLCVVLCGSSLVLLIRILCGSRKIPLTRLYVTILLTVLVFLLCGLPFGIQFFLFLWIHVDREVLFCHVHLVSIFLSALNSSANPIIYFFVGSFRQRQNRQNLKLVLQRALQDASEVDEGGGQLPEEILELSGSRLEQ
MrgX1 antag: human MrgX1 receptor antagonism, primary screen; B-score at 10 µM; 310,000 compounds, 1.3% hits; Q96LB2; MRGX1-HEK293 calcium flux, Fluo-4, BAM8-22 antagonism; active compounds read low;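 active = calcium-response B-score plate-corrected more than 3 library SD below zero, starting fluorescence within 5 deviations, no agonist response on first addition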;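 also: peak minus trough fluorescence over baseline after final BAM8-22 challenge near maximal dose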
MrgX1 ag: activates human MrgX1 receptor signaling | Q96LB2 | MrgX1-HEK293 cells, Fluo-4 calcium fluorescence, agonist mode; active compounds read high | B-score at 10 µM | 310,000 compounds, 0.44% hits | AID 588627;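 active = calcium response B-score plate-corrected fluorescence ratio at least 3 library SD, with starting fluorescence B-score inside 5 SD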
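Assay system: stable human MrgX1 HEK293 cell line. Quantity: 15,000 cells per well. Schedule: cells plated overnight, dye loaded 0.5 h 37 °C, 0.5 h room temperature. Detection: Fluo-4 NW calcium-flux fluorescence, kinetic read. Read-out basis: peak-minus-minimum fluorescence over baseline, converted to B scores. Control set: positive and negative control wells on each plate.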
MrgX1 allo conf: reconfirmed allosteric activator of human MrgX1 receptor; activation (ratio percentage), % at 10 µM; shares compounds with MrgX1 allo act; AID 602413; 1,200 compounds, 13% hits; MrgX1-HEK293, Fluo-4 calcium fluorescence, FDSS;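 active = ratio at least 3 SD above the weak peptide control, stable starting fluorescence, no direct agonism earlier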;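 also: compound followed by low BAM8-22 agonist challenge near EC20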
MrgX1 antag conf: reconfirmed antagonist of human MrgX1 receptor signaling; shares compounds with MrgX1 antag; MrgX1-HEK293, BAM8-22 calcium flux, Fluo-4; active compounds read low; remaining BAM8-22 calcium response % of control (active compounds read low), % at 10 µM; 2,300 compounds, 19% hits; AID 602420;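 active = remaining agonist calcium response no higher than 100% minus 3 SD of agonist-only control wells, with starting fluorescence near control levels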;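 also: agonist BAM8-22 given at a near maximal EC90 to ECmax level; peak minus minimum fluorescence divided by baseline after agonist addition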
HEK293 Ca flux: MrgX1 antagonist counter-screen hit in parental HEK293 cells; shares compounds with MrgX1 antag; Fluo-4 calcium fluorescence, FDSS; fluorescence ratio F(max-min)/F0 at 10 µM; 4,000 compounds, 2% hits; AID 624111;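 active = duplicate-averaged calcium fluorescence ratio at least three times the standard deviation of buffer wells, a nonspecific response in parental cells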
HEK293 Ca counter: MrgX1 allosteric activator counter-screen hit in parental HEK293 cells; shares compounds with MrgX1 antag; parental HEK293 calcium flux, Fluo-4 fluorescence ratio; active compounds read high; fluorescence ratio F(max-min)/F0 at 10 µM; 4,000 compounds, 0.4% hits; AID 624114;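 active = calcium fluorescence ratio, averaged over duplicates, at least 3 SD of the buffer-well ratio, meaning a nonspecific response in receptor-free cells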;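 also: untransfected parental HEK293 lacking MrgX1 used as counterscreen for MrgX1 allosteric activators; fluorescence change taken during the second addition on a kinetic imager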
HEK293 Ca cntr2: activity in parental HEK293 cells lacking MrgX1 receptor; shares compounds with MrgX1 antag; Fluo-4 calcium fluorescence (FDSS); active compounds read high; fluorescence ratio F(max-min)/F0 at 10 µM; 4,000 compounds, 8.7% hits;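 active = calcium fluorescence ratio at least three times the spread of buffer wells, meaning a non-specific response in parental cells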
* marks the source's active call; other numbers are inactive results; i = inactive; x = no result given.

SMILES	RGS4 block	RGS4 pot	MrgX1 allo act	MrgX1 antag	MrgX1 ag	MrgX1 allo conf	HEK293 Ca flux	HEK293 Ca counter	HEK293 Ca cntr2	others
S=C(NCc1ccc(Cl)cc1)NCc1ccco1	i	i	i	i	i	x	x	x	x
CC(=O)NC(CC(=O)N(Cc1ccccc1)c1cccc(C)c1)c1ccccc1 (stereo unspecified)	i	i	8.6*	i	i	i	i	i	99*
N#C/C(=C/c1ccc(C(=O)O)cc1)C(=O)Nc1ccccc1	i	i	i	i	i	x	x	x	x
CCN(CC(=O)Nc1c(F)cccc1F)C(=O)/C=C/c1ccc(Br)s1	i	i	i	i	i	x	x	x	x
CCN(c1ccccc1)S(=O)(=O)c1ccc(Cl)nc1	i	i	9.4*	i	i	i	i	i	i
Cc1cc(SCC(=O)OC(C)C(=O)N(C)c2ccccc2)nc2ccccc12 (stereo unspecified)	i	i	i	i	i	x	x	x	x
CCCc1cc(C(N)=O)c(NC(=O)c2ccoc2C)s1	i	i	8.7*	i	i	i	i	i	i
O=C(NC1=NCCS1)c1cc(-c2ccc(F)cc2)nc2ccccc12	i	i	i	i	i	x	x	x	x
Cc1cccc(C(=O)N2CCCC(CCC(=O)N3CCN(c4ccccn4)CC3)C2)c1C (stereo unspecified)	i	i	9.4*	i	i	i	i	i	i
c1ccc(Nc2nc(N3CCCC3)nc(N3CCCC3)n2)cc1	i	i	i	i	i	x	x	x	x
CCOC(=O)c1c(C)nc2c(c1-c1ccc(Cl)cc1)C(=O)CC(C)(C)C2	i	i	8.6*	-4.8*	i	i	i	i	i	MrgX1 antag conf=i
O=C(c1ccco1)N1CCN(Cc2cc(=O)c(OCc3ccc([N+](=O)[O-])cc3)co2)CC1	i	i	i	i	i	x	x	x	x
CCOC(=O)/C(C(=Nc1ccccc1)Nc1ccccc1)=C(\C)O	i	i	7.7*	i	i	i	i	i	i
COc1ccccc1C(=O)NC(=O)COC(=O)C1CC2CCCC(C1)C2=O (stereo unspecified)	i	i	i	i	i	x	x	x	x
O=C(c1ccc(F)cc1)n1c(NCc2ccccc2)n[nH]c1=S	i	i	7.3*	i	i	i	i	i	i
O=C(CC1SCCNC1=O)Nc1ccc(F)c(Cl)c1 (stereo unspecified)	i	i	9.9*	i	i	i	i	i	i
Cc1cc2ccccc2nc1SCC(=O)N1c2ccccc2CC1C (stereo unspecified)	i	i	i	i	i	x	x	x	x
CCn1c(/N=C/c2ccccc2NS(=O)(=O)c2ccc(C)cc2)nc2ccccc21	x	x	14*	i	i	i	i	i	i
C=CCN=C1SC(C)(C)C(=O)N1S(=O)(=O)c1ccc(C)cc1	i	i	i	i	i	x	x	x	x
O=C(NCCCN1CCOCC1)c1ccc(CSc2ccc(Cl)cc2)cc1	i	i	9.1*	i	i	i	i	i	i
COC(=O)C(NC(C)=O)(Nc1nc2c(C)cc(C)cc2s1)C(F)(F)F (stereo unspecified)	i	i	17*	i	i	i	i	i	i
